UBC13 polyUb: UBC13 polyubiquitin chain formation inhibitors, primary screen, biochemical, TR-FRET, uHTS; Ubiquitin-conjugating enzyme E2 N (Homo sapiens), P61088; inhibition, % at 20 µM; 0.47% of 330,000 active; in the data active means inhibition above about 45%, passing the limit was not always enough
XBP1 UPR activ: activators of adaptive XBP1 UPR arm, primary screen, cell-based, CHO-XBP1 luciferase reporter, luminescence, uHTS; 0.33% of 330,000 active; activation, % at 20 µM; IRE1-XBP1 UPR activation; percent of tunicamycin response, DMSO as zero; AID 463104, 2010;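 active means versus positive control, 20 µM dose yields 30% or more activation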;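 further: 100% = tunicamycin at 10 µg/mL and 0% = DMSO only wells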
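Material: CHO-XBP1 cells stably carrying IRE1-XBP1-driven luciferase reporter | Medium: F12 with 10% serum | Compound dosing: 20 µM single concentration, DMSO 1% | Incubation: Overnight seeding at 37 °C, 6 h compound treatment at 37 °C | Detection: Steady-Glo luminescence read | Read-out basis: % activation of reporter signal versus tunicamycin and DMSO controls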
UPR CHOP act: activators of apoptotic CHOP UPR arm, primary screen, cell-based, CHO-CHOP luciferase reporter, luminescence, uHTS. UPR activation; percent of tunicamycin response over DMSO baseline. activation, % at 10 µM. 0.34% of 330,000 active. AID 449763, 2010;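 active means at 10 µM dose, activation of 40% or more, normalized to positive control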;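 further: 100% = tunicamycin at 10 µg/mL and 0% = DMSO alone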
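System: CHO-CHOP luciferase reporter cell line; amount: 500 cells/well; buffer or medium: F12 medium containing 10% fetal bovine serum; incubation: 6 h compound exposure at 37 °C after overnight seeding; measured by: luciferase luminescence after 10 min with Steady-Glo reagent; evaluation: % reporter activation, DMSO baseline versus tunicamycin full activation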
Apaf-1 inh: inhibitors of human Apaf-1 apoptosome, primary screen, biochemical, DEVD-Rh110 fluorescence, uHTS | Apoptotic protease-activating factor 1 (Homo sapiens), O14727 | reconstituted apoptosome caspase-3 activity | inhibition, % at 20 µM | 0.71% of 330,000 active; active means inhibition of at least 40% at 20 µM;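 further: plate controls were DMSO wells for no effect and DEVD-CHO caspase inhibitor wells for full effect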
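System – cell-free apoptosome with Apaf-1, procaspase-3 and caspase-9 · Buffer or medium – pH 7.5 Hepes buffer with CHAPS, BSA, DTT · Also added – cytochrome c with DEVD-Rh110 · Times – 30 min compound preincubation, 50 min activation, room temperature · Technique – Rh110 fluorescence intensity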
Mdm2-MdmX inh: inhibitors of human Mdm2-MdmX association, primary screen, cell-based, luminescence, split luciferase, SaOS-2, uHTS; Protein Mdm4 (Homo sapiens) + E3 ubiquitin-protein ligase Mdm2 (Homo sapiens), …; inhibition, % at 8 µM; SaOS-2 split-luciferase Mdm2/MdmX complementation; 3% of 330,000 active;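 active means inhibition of at least 50% at 8 µM in the primary screen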
Mdm2 MdmX conf: Mdm2-MdmX complex disruptors, retested hits, confirmation, luminescence, single concentration; shares compounds with Mdm2-MdmX inh; Mdm2-MdmX binding, luminescent assay; inhibition, % at 8 µM; 55% of 10,000 active; in the data active means inhibition above about 40%
Full FLuc ctr: full-length luciferase signal inhibition, confirmation, counter-screen for Mdm2/MdmX interaction inhibitor project, cell-based, single concentration, SaOS-2; SaOS-2 full-length luciferase counterscreen, luminescence; shares compounds with Mdm2-MdmX inh; inhibition, % at 8 µM; AID 504607, 2011; 77% of 6,200 active;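 active means mean inhibition at 8 µM reaching about 37%, which flags the compound as non-specific, limit read from the data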;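 further: p53-null SaOS-2 cells with luciferase driven by a doxycycline-inducible promoter; compound on cells about two nights before reading with doxycycline added after day one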
Numbers without * were called inactive; nt = not tested or not shown; + = active, no number. This is a sample that favours compounds with a hit; in the whole collection about 4.1% have one here.

SMILES	UBC13 polyUb	XBP1 UPR activ	UPR CHOP act	Apaf-1 inh	Mdm2-MdmX inh	Mdm2 MdmX conf	others
Cc1ccc(N(CC(=O)NC2CCCCC2)S(=O)(=O)c2cccs2)cc1	1	0	1	-2	66*	12
CCCCN1C(=O)c2ccc(C(=O)NC3(C)CCS(=O)(=O)C3)cc2C1=O (stereo unspecified)	-4	-2	1	6	1	nt
O=C(CN(Cc1ccccc1)C(=O)CCl)c1cccc(Br)c1	6	-6	13	18	100*	80*	Full FLuc ctr=60*
COc1cccc(-n2cn[nH]c2=S)c1	0	0	0	-13	3	nt
COc1cc(C(=O)NCC2CCCN2S(=O)(=O)c2cccs2)cc(OC)c1OC (stereo unspecified)	-2	4	2	5	11	nt
COc1ccc2cc(C(=O)N/N=C/c3sc4ccccc4c3O)ccc2c1	-22	-1	2	8	89*	89*	Full FLuc ctr=32
Cc1ccc(N=c2c([N+](=O)[O-])nn(-c3ccc4c(c3)OCCO4)n2O)c(Cl)c1	-23	-6	-9	1	40	nt
O=C(O)/C=C/C(=O)Nc1ccccc1SC(F)(F)F	-10	0	3	-6	-4	nt
Cc1ccc(C)c(N2CCN(C(=S)Nc3ccc4nc(N5CCOCC5)cc(C)c4c3)CC2)c1	-10	2	18	18	19	nt
COc1cccc(C(=O)Nc2ncc3c(n2)CC(c2ccc(OC)cc2OC)CC3=O)c1 (stereo unspecified)	5	7	-2	10	59*	51*	Full FLuc ctr=57*
COCCNC(=O)C(=O)Nc1ccc2c(c1)N(S(=O)(=O)c1cccs1)CCC2	-5	1	0	7	56*	72*	Full FLuc ctr=64*
COC(=O)c1ccc(COc2ccccc2/C=C(\C#N)C(=O)Nc2ccccc2C)cc1	3	8	2	24	45	nt
CC(C)n1cc(CN2CCCC(C(=O)Nc3cccc(-c4cc5ccccc5[nH]4)c3)C2)cn1 (stereo unspecified)	32	5	5	29	78*	18
Cn1nccc1C(=O)Nc1nnc(C2CC2)s1	-1	-5	0	6	6	nt
COc1ccc(OC)c(NC(=O)NCCc2c[nH]c3ccccc23)c1	5	-4	0	6	-3	nt
COc1ccc(CN(C)C(C)C(=O)Nc2ccc(S(=O)(=O)N3CCCC3)cc2)c(OC)c1OC (stereo unspecified)	-1	5	-2	-83	12	nt
COc1cc(OC)c(C2=NOC(C(=O)NCc3cccs3)C2)cc1Cl (stereo unspecified)	-6	2	2	-5	54*	51*	Full FLuc ctr=59*
CC1=CC(C)(C)N(S(=O)(=O)c2ccc(C)cc2)c2ccccc21	9	10	-2	-8	64*	64*	Full FLuc ctr=88*
CN1CCN(c2ccccc2NC(=O)COc2ccc(Cl)cc2)CC1	7	-3	-1	26	25	nt
CC1CCC2(CC1)C(Nc1cccc(Cl)c1)=NC(=S)N2CC#N (stereo unspecified)	4	5	0	16	33	nt
O=C(Oc1c(CN2CCOCC2)cc(Cl)c2cccnc12)c1cccs1	-10	14	-1	2	65*	43*	Full FLuc ctr=43*
O=C(Nc1ccccc1)c1nc[nH]c1C(=O)NCCCCNC(=O)c1[nH]cnc1C(=O)Nc1ccccc1	-2	3	3	12	77*	45*	Full FLuc ctr=90*
CC(C)NC(=O)NNC(=O)c1nn(-c2ccc(F)cc2)ccc1=O	33	2	3	-7	-19	nt
O=S1(=O)C=C(Sc2nnc(-c3ccccc3)o2)c2ccccc21	4	-6	-11	-12	80*	100*	Full FLuc ctr=50*
O=C(NC1CCN(S(=O)(=O)c2cccc(Cl)c2)CC1)C1CCCCC1	-10	3	-1	2	-21	nt
SMILES	UBC13 polyUb	XBP1 UPR activ	UPR CHOP act	Apaf-1 inh	Mdm2-MdmX inh	Mdm2 MdmX conf	others
COc1cccc(C(=O)O[C@@H]2[C@H](Cc3ccccc3)NS(=O)(=O)[C@H]3C[C@@H]4C=C[C@]23O4)c1	9	-2	0	8	-11	nt
COc1cccc(COc2ccc3c(C)cc(=O)oc3c2)c1	-1	-2	6	15	-198	nt
Oc1c(CN2CCN(c3ccccn3)CC2)cc(Cl)c2cccnc12	7	11	-10	24	72*	71*	Full FLuc ctr=28
CCCOC(=O)C(C)n1cnc2scc(-c3ccc(C)cc3)c2c1=O (stereo unspecified)	-5	-1	-1	19	-7	nt
COCCn1c(SCC(=O)Nc2ccccc2F)nc2c([nH]c3ccccc32)c1=O	1	-5	1	-5	36	nt
Nc1nnnn1/N=C/c1ccccc1OCc1ccc(Cl)cc1Cl	-10	0	0	3	20	nt
N=c1ccn2c(n1)OC1C(O)C(CO)OC12 (stereo unspecified)	-2	-4	-1	8	69*	72*	Full FLuc ctr=46*
Cc1cc(C)c(S(=O)(=O)N2CCCCC2CCNC(=O)C(=O)NC2CC2)c(C)c1 (stereo unspecified)	-4	-2	-2	14	92*	94*	Full FLuc ctr=25
O=C(CN1C(=O)c2ccccc2S1(=O)=O)Nc1ccccc1	0	-3	-2	-2	32	nt
CCc1ccc2nc(N=C(N)N)nc(C)c2c1	-2	-2	1	-8	59*	42*	Full FLuc ctr=82*
Cc1ccc(C(=O)N2CCC(C(=O)c3ccc(Cl)cc3)CC2)cc1	2	-5	-2	1	21	nt
COc1cc(/C=C2\SC(N)=NC2=O)ccc1O	-13	-7	0	-10	60*	52*	Full FLuc ctr=57*
Cc1nc(SCC(=O)Nc2nccs2)c(C#N)c(C)c1C	2	-6	-3	3	68*	51*	Full FLuc ctr=110*
O=C(NC1CCN(Cc2ccc(Cl)cc2)CC1)c1cn(-c2ccccc2)nc1-c1cccnc1	18	-1	2	15	53*	32
COc1ccc(/C=C2\SC(=S)N(Cc3cccnc3)C2=O)cc1C	-16	1	3	21	59*	32
CCN1CCN(C(=O)C(C)Nc2ccc(OC)cc2OC)CC1 (stereo unspecified)	8	-2	-2	-5	14	nt
CCOc1cc(-c2cc(-c3ccccc3)nc(N)c2C#N)ccc1O	9	9	0	9	76*	61*	Full FLuc ctr=95*

High-throughput results deposited in PubChem by Sanford-Burnham Center for Chemical Genomics.
